Reference: ChEMBL document CHEMBL4219253, “Positive Modulators of the N-Methyl-d-aspartate Receptor: Structure-Activity Relationship Study of Steroidal 3-Hemiesters” (J Med Chem, 2018)

Key:
Assay type in all cases: cell-based
[1] = target: T1, Glutamate NMDA receptor; Grin1/Grin2b (Rattus norvegicus) (UniProt P35439+Q00960); assay: Positive allosteric modulation of recombinant rat GluN1alpha/GluN2B receptor expressed in HEK293 cells assessed as potentiation of glutamate-induced current response at 0.3 to 300 uM at holding potential -60mV by whole cell voltage clamp method relative to control
How it was run: (§1)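 HEK293 cells transfected with GluN1-1a, the GluN2 subunit and GFP. Whole-cell voltage clamp at -60 mV, series resistance <10 MΩ, 80-90% compensation, room temperature (21–25 °C). Compound is co-applied with 1 µM glutamate by multibarrel fast perfusion (exchange ~10 ms). DMSO is held at 1% in all test and control solutions. Readout is % potentiation of the glutamate-evoked current.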

[2] = target: Glutamate NMDA receptor; Grin1/Grin2b (Rattus norvegicus, UniProt P35439+Q00960); assay: Positive allosteric modulation of recombinant rat GluN1alpha/GluN2B receptor expressed in HEK293 cells assessed as potentiation of glutamate-induced current response at holding potential -60mV by whole cell voltage clamp method
How it was run: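 HEK293 cells transfected with GluN1-1a, GluN2A, 2B, 2C or 2D and GFP cDNA. Whole-cell voltage clamp at -60 mV, 21–25 °C, series resistance <10 MΩ compensated 80–90%. Compound co-applied with 1 µM glutamate by fast multibarrel perfusion. DMSO 1% in all solutions. At least four cells per point.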

[3] = target: T1, Glutamate NMDA receptor; Grin1/Grin2b (Rattus norvegicus); assay: Positive allosteric modulation of recombinant rat GluN1alpha/GluN2B receptor expressed in HEK293 cells assessed as potentiation of glutamate-induced current response at 1 to 100 uM at holding potential -60mV by whole cell voltage clamp method relative to control; how it was run: as §1
[4] = target: T1, Glutamate NMDA receptor; Grin1/Grin2b (Rattus norvegicus); assay: Positive allosteric modulation of recombinant rat GluN1alpha/GluN2B receptor expressed in HEK293 cells assessed as potentiation of glutamate-induced current response at 100 uM at holding potential -60mV by whole cell voltage clamp method relative to control; how it was run: as §1
[5] = target: Glutamate NMDA receptor; Grin1/Grin2a (Rattus norvegicus) (UniProt P35439+Q00959); assay: Positive allosteric modulation of recombinant rat GluN1alpha/GluN2A receptor expressed in HEK293 cells assessed as potentiation of glutamate-induced current response at 100 uM at holding potential -60mV by whole cell voltage clamp method relative to control; how it was run: as §1
[6] = target: Glutamate NMDA receptor; Grin1/Grin2c (Rattus norvegicus) (UniProt P35439+Q00961); assay: Positive allosteric modulation of recombinant rat GluN1alpha/GluN2C receptor expressed in HEK293 cells assessed as potentiation of glutamate-induced current response at 100 uM at holding potential -60mV by whole cell voltage clamp method relative to control; how it was run: as §1
[7] = target: Ionotropic glutamate receptor NMDA 1/2D (Rattus norvegicus) (UniProt P35439+Q62645); assay: Positive allosteric modulation of recombinant rat GluN1alpha/GluN2D receptor expressed in HEK293 cells assessed as potentiation of glutamate-induced current response at 100 uM at holding potential -60mV by whole cell voltage clamp method relative to control; how it was run: as §1
[8] = target: T1, Glutamate NMDA receptor; Grin1/Grin2b (Rattus norvegicus); assay: Positive allosteric modulation of recombinant rat GluN1alpha/GluN2B receptor expressed in HEK293 cells assessed as potentiation of glutamate-induced current response at 1 to 300 uM at holding potential -60mV by whole cell voltage clamp method relative to control

## CC[C@H]1CC[C@H]2[C@@H]3CC=C4C[C@@H](OC(=O)CC(=O)O)CC[C@]4(C)[C@H]3CC[C@]12C
[1]
  Emax: 71%
[2]
  EC50: 10.7 µM

## CC[C@H]1CC[C@H]2[C@@H]3CC=C4C[C@@H](OC(=O)CCCCC(=O)O)CC[C@]4(C)[C@H]3CC[C@]12C
[1]
  Emax: 60%
[2]
  EC50: 17.2 µM

## CC[C@H]1CC[C@H]2[C@@H]3CC=C4C[C@@H](OC(=O)CCC(=O)O)CC[C@]4(C)[C@H]3CC[C@]12C
[1]
  Emax: 133%
[2]
  EC50: 9.9 µM

## CC(=O)[C@H]1CC[C@H]2[C@@H]3CC=C4C[C@@H](OC(=O)CCCCCCC(=O)O)CC[C@]4(C)[C@H]3CC[C@]12C
[3]
  Emax: 156%
[2]
  EC50: 19.3 µM

## CC(=O)[C@H]1CC[C@H]2[C@@H]3CC=C4C[C@@H](OC(=O)CC(=O)O)CC[C@]4(C)[C@H]3CC[C@]12C
[3]
  Emax: 108%
[2]
  EC50: 39.8 µM

## C[C@@]12CCC[C@H]1[C@@H]1CC=C3C[C@@H](OC(=O)CCCC(=O)O)CC[C@]3(C)[C@H]1CC2
[1]
  Emax: 348%
[2]
  EC50: 5.2 µM

## C[C@]12CC[C@H](OC(=O)CCCCCCC(=O)O)CC1=CC[C@@H]1[C@@H]2CC[C@]2(C)C(=O)CC[C@@H]12
[3]
  Emax: 189%
[2]
  EC50: 49.1 µM

## C[C@@]12CCC[C@H]1[C@@H]1CC=C3C[C@@H](OC(=O)CCCCC(=O)O)CC[C@]3(C)[C@H]1CC2
[1]
  Emax: 191%
[2]
  EC50: 2.8 µM

## C[C@@]12CCC[C@H]1[C@@H]1CC=C3C[C@@H](OC(=O)CCCCCC(=O)O)CC[C@]3(C)[C@H]1CC2
[1]
  Emax: 109%
[2]
  EC50: 1.8 µM

## CC(=O)[C@H]1CC[C@H]2[C@@H]3CC=C4C[C@@H](OS(=O)(=O)O)CC[C@]4(C)[C@H]3CC[C@]12C.c1ccncc1
[3]
  Emax: 116%
[4]
  Activity: 78%
[5]
  Activity: 107%
[6]
  Activity: -47%
[7]
  Activity: -48%

## C[C@@]12CCC[C@H]1[C@@H]1CC=C3C[C@@H](OC(=O)CC(=O)O)CC[C@]3(C)[C@H]1CC2
[1]
  Emax: 236%
[2]
  EC50: 4.7 µM

## C[C@]12CC[C@H](OC(=O)CCCCCCCC(=O)O)CC1=CC[C@@H]1[C@@H]2CC[C@]2(C)C(=O)CC[C@@H]12
[3]
  Emax: 226%
[2]
  EC50: 38.2 µM

## CC[C@H]1CC[C@H]2[C@@H]3CC=C4C[C@@H](OC(=O)CCCCCC(=O)O)CC[C@]4(C)[C@H]3CC[C@]12C
[1]
  Emax: 48%
[2]
  EC50: 26.2 µM

## C[C@]12CC[C@H](OC(=O)CCCCCCCCC(=O)O)CC1=CC[C@@H]1[C@@H]2CC[C@]2(C)C(=O)CC[C@@H]12
[3]
  Emax: 165%
[2]
  EC50: 16.1 µM

## CC(=O)[C@H]1CC[C@H]2[C@@H]3CC=C4C[C@@H](OC(=O)CCCCCC(=O)O)CC[C@]4(C)[C@H]3CC[C@]12C
[3]
  Emax: 191%
[2]
  EC50: 18 µM
[4]
  Activity: 458%

## CC(=O)[C@H]1CC[C@H]2[C@@H]3CC=C4C[C@@H](OC(=O)C(=O)O)CC[C@]4(C)[C@H]3CC[C@]12C
[3]
  Emax: 93%
[2]
  EC50: 48.6 µM

## CC(=O)[C@H]1CC[C@H]2[C@@H]3CC=C4C[C@@H](OC(=O)CCCC(=O)O)CC[C@]4(C)[C@H]3CC[C@]12C
[3]
  Emax: 183%
[2]
  EC50: 19 µM
[4]
  Activity: 460%

## CC(=O)[C@H]1CC[C@H]2[C@@H]3CC=C4C[C@@H](OC(=O)CCC(=O)O)CC[C@]4(C)[C@H]3CC[C@]12C [PREGNENOLONE SUCCINATE]
[3]
  Emax: 177%
[2]
  EC50: 27.6 µM
[4]
  Activity: 267%

## C[C@]12CC[C@H](OC(=O)CCCCCC(=O)O)CC1=CC[C@@H]1[C@@H]2CC[C@]2(C)C(=O)CC[C@@H]12
[3]
  Emax: 187%
[2]
  EC50: 82.4 µM

## CC[C@H]1CC[C@H]2[C@@H]3CC=C4C[C@@H](OC(=O)CCCC(=O)O)CC[C@]4(C)[C@H]3CC[C@]12C
[1]
  Emax: 209%
[2]
  EC50: 9.9 µM

## C[C@]12CC[C@H](OC(=O)CCCC(=O)O)CC1=CC[C@@H]1[C@@H]2CC[C@]2(C)C(=O)CC[C@@H]12
[8]
  Emax: 154%
[2]
  EC50: 151 µM

## C[C@@]12CCC[C@H]1[C@@H]1CC=C3C[C@@H](OC(=O)CCC(=O)O)CC[C@]3(C)[C@H]1CC2
[1]
  Emax: 452%
[2]
  EC50: 7.4 µM

## C[C@]12CC[C@H](OC(=O)CCCCC(=O)O)CC1=CC[C@@H]1[C@@H]2CC[C@]2(C)C(=O)CC[C@@H]12
[8]
  Emax: 180%
[2]
  EC50: 109 µM
